The source made the active and inactive calls. No cut-off for these calls is given here.
How the values were obtained:
[1] = Inhibition of cell proliferation in WEHI231 cell line after 48 hrs; type: functional, cell-based; settings: Mus musculus, WEHI231, 48 h
Summary of the method: (§1)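 WEHI-231 cells in DMEM with 10% FBS and 50 µM β-mercaptoethanol are plated at 1 × 10⁵ viable cells/mL and dosed 24 h later (final DMSO 0.1%) for 48 h. Cells are triturated to single-cell suspension and counted on a Coulter counter. Counts are given as % of the DMSO control. Mean ± SEM of three independent experiments.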

U-937 [2] = experiment: Induction of attachment of U937 cells after 48 hrs; type: functional, cell-based; settings: Homo sapiens; for EC50: U-937, 48 h
Summary of the method: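 U937 monocytes in RPMI-1640 with 10% FBS are plated at 1 × 10⁵ cells/mL and exposed (final DMSO 0.1%) for 48 h. Non-attached cells and attached cells (after trypsinization) are counted on a Coulter counter. Attached cells are expressed as % of total cells. Mean ± SEM of three independent experiments.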

[3] = biological target: Protein kinase C alpha type (Homo sapiens, UniProt P17252); experiment: Displacement of [3H]PDBu from PKCalpha
Summary of the method: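 Competition with [3H]PDBu for binding to recombinant single isozyme PKC alpha in the presence of phosphatidylserine. ID50 is taken from a least-squares fit of a sigmoidal competition curve. Ki = ID50/(1 + L/Kd), where L is free [3H]PDBu at the ID50 and Kd is the [3H]PDBu dissociation constant. Mean ± standard error, three determinations.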

[4] = Inhibition of cell proliferation in WEHI231 cell line at 10 uM after 48 hrs; type: functional; settings: Mus musculus, WEHI231, 48 h; summary of the method: as §1
U-937 [5] = experiment: Reduction of PMA-induced attachment of U937 cells at 30 uM after 48 hrs; type: functional, cell-based; settings: Homo sapiens
CHO [6] = experiment: Translocation of PKCalpha from cytosol to membrane in CHO cells at 20 uM after 120 mins; type: functional, cell-based; settings: Cricetulus griseus
Summary of the method: (§2)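 CHO cells in F12-K with 10% FBS are transfected with GFP-tagged PKC alpha or PKC delta. Live cells are imaged by confocal microscopy with 488 nm excitation, time-lapse every 30 s. Redistribution from cytosol to plasma and internal membranes is followed before and after ligand addition at 10 or 20 µM, over up to about 120 min. Three independent experiments.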

[7] = Stimulation of ERK phosphorylation in LNCaP cells after 30 min; type: functional, cell-based; settings: Homo sapiens, 0.5 h
Summary of the method: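 LNCaP prostate cells in RPMI-1640 with 10% FBS, plated at about 60% confluency and treated 24 h later with a range of concentrations for 15 or 30 min. Cells were washed with PBS and total lysates run on 10% SDS-PAGE, blotted and probed with anti-phosphoERK. Band intensity was expressed relative to 100 nM PMA (= 100%). Approximate EC50 was read from the graph; mean ± SEM of three experiments.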

[8] = Induction of IL6 secretion in WEHI231 cells at 30 uM after 6 hrs relative to 10 uM PMA; type: functional, Mus musculus; settings: in the assay text read “10 nM PMA” for “10 uM PMA”
Summary of the method: (§3)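 WEHI-231 cells are grown in DMEM with 10% FBS and 50 µM β-mercaptoethanol. They are plated at 1 × 10⁵ viable cells/mL and dosed 24 h later (final DMSO 0.1%) for 6 or 24 h. IL-6 in the supernatant is measured by ELISA, one measurement per experiment. It is expressed as % of IL-6 induced by 10 nM PMA at 6 h.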

[9] = Induction of IL6 secretion in WEHI231 cells at 30 uM after 24 hrs relative to 10 uM PMA; type: functional, Mus musculus; settings: in the assay text read “10 nM PMA” for “10 uM PMA”; summary of the method: as §3
CHO [10] = experiment: Translocation of PKCalpha from cytosol to membrane in CHO cells; type: functional, cell-based; settings: Cricetulus griseus; summary of the method: as §2
CHO [11] = experiment: Translocation of PKCdelta from cytosol to membrane in CHO cells; type: functional, cell-based; settings: Cricetulus griseus; summary of the method: as §2
LNCaP = experiment: Stimulation of ERK phosphorylation in LNCaP cells at 10 uM after 30 min relative to PMA; type: cell-based; settings: Homo sapiens
Summary of the method: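 LNCaP prostate cells in RPMI-1640 with 10% FBS are plated at about 60% confluency and treated 24 h later for 15 or 30 min. Cells are PBS-washed and lysed, and lysates go through 10% SDS-PAGE and immunoblotting with anti-phosphoERK. Phospho-ERK band intensity is expressed relative to 100 nM PMA (= 100%).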

CHO [12] = experiment: Translocation of PKC from cytosol to membrane in CHO cells; type: functional, cell-based; settings: Cricetulus griseus; summary of the method: as §2

Row | SMILES | EC50 (U-937 [2]) [nM] | Ki [3] [nM] | EC50 [1] [nM] | further results
1 | CCCCCCCCCCCCCC(=O)O[C@@H]1[C@@H](C)[C@@]2(O)[C@@H](C=C(CO)C[C@]3(O)C(=O)C(C)=C[C@@H]23)[C@@H]2C(C)(C)[C@]12OC(C)=O [PHORBOL MYRISTATE ACETATE] | 0.45 |  | 0.85 | 
2 | COC(=O)COc1ccc(C#Cc2ccc(C#Cc3ccc(C#Cc4ccc(C(=O)OCC5(CO)CC(=C(C)C)C(=O)O5)cc4)cc3)cc2)cc1 (centres undefined) |  | 127 |  | 
3 | CC(C)=C1CC(CO)(COC(=O)c2ccc(C#Cc3ccc(C#Cc4ccc(OCCOCCOCCOC(=O)N(CC(=O)OC(C)(C)C)CC(=O)OC(C)(C)C)cc4)cc3)cc2)OC1=O (centres undefined) |  | 18.3 |  | inhibition at 10 µM [4]: 35%; Activity (U-937 [2]): Active
4 | CCCCCCCCCC(=O)OCC1(CO)CC(=C(C)C)C(=O)O1 (centres undefined) |  | 15.9 |  | EC50 [7]: 3000 nM; Activity [8]: 80%; Activity [9]: 25%; Activity (U-937 [2]): inactive; Activity (CHO [10]): Active; Activity (CHO [11]): Active
5 | CC(C)=C1CC(CO)(COC(=O)c2ccc(C#Cc3ccc(C#Cc4ccc(OCCOCCOCCN(CC(=O)OC(C)(C)C)CC(=O)OC(C)(C)C)cc4)cc3)cc2)OC1=O (centres undefined) |  | 111 |  | 
6 | COC(=O)CCCCCCCCCCCCCCCOc1ccc(C#Cc2ccc(C#Cc3ccc(C(=O)OCC4(CO)CC(=C(C)C)C(=O)O4)cc3)cc2)cc1 (centres undefined) | 1000 | 52.7 | 3000 | Activity (LNCaP): Active
7 | CC(C)=C1CC(CO)(COC(=O)c2ccc(C#Cc3ccc(C#Cc4ccc(OCCOCCOCCOC(=O)N(CC(=O)O)CC(=O)O)cc4)cc3)cc2)OC1=O (centres undefined) |  | 1390 |  | Activity (CHO [12]): Active

Further lines, with some results ahead:

Row | EC50 (U-937 [2]) [nM] | Ki [3] [nM] | SMILES | EC50 [1] [nM] | further results
8 | 250 | 11.6 | C#Cc1ccc(C#Cc2ccc(C#Cc3ccc(C(=O)OCC4(CO)CC(=C(C)C)C(=O)O4)cc3)cc2)cc1 (centres undefined) | 400 | Activity (U-937 [5]): Active; Activity (CHO [6]): Active
9 | 260 | 5.88 | COc1ccc(C#Cc2ccc(C#Cc3ccc(C(=O)OCC4(CO)CC(=C(C)C)C(=O)O4)cc3)cc2)cc1 (centres undefined) | 430 | 
10 |  | 15.8 | COC(=O)COc1ccc(C#Cc2ccc(C#Cc3ccc(C(=O)OCC4(CO)CC(=C(C)C)C(=O)O4)cc3)cc2)cc1 (centres undefined) |  | 
11 |  | 5.23 | C#Cc1ccc(C#Cc2ccc(C(=O)OCC3(CO)CC(=C(C)C)C(=O)O3)cc2)cc1 (centres undefined) | 3000 | EC50 [7]: 400 nM; Activity (CHO [10]): Active; Activity (CHO [11]): Active

Reference: ChEMBL document CHEMBL1142858, “Conformationally constrained analogues of diacylglycerol (DAG). 27. Modulation of membrane translocation of protein kinase C (PKC) isozymes alpha and delta by diacylglycerol lactones (DAG-lactones) containing rigid-rod acyl groups” (J Med Chem, 2007)
